Experimental data taken from ChEMBL document CHEMBL4513216, “Probing the Open Global Health Chemical Diversity Library for Multistage-Active Starting Points for Next-Generation Antimalarials” (ACS Infect Dis, 2020).

Assay: Toxicity liver stage against HepG2, at 10uM
Assay type: cell-based
Design: test concentration 10 uM, cell line HepG2-A16-CD81EGFP
Settings: human, HepG2-A16-CD81EGFP cells; read-out: INHIBITION
In short: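 Uninfected HepG2-A16-CD81EGFP cells, 3 × 10^3 per well, 1536-well, plated on prespotted compound at 10 μM final, parasite-free screening media added to match infected plates; puromycin 10 μM positive, DMSO 0.5% negative; run in parallel with 48 h PbLuc assay at 37 °C, 5% CO2; viability by CellTiter-Glo luminescence, normalized to controls.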

Compound | cytotoxicity at 10 µM
CSc1cccc(CN2CCC(CCC(=O)NC3CC3)CC2)c1 | 1.28%
O=C(NCc1nnc2n1CCC2)c1cn(-c2cccc(Br)c2)nn1 | -4.3%
O=C(CC1NC(N2CCc3ccccc32)=NC1=O)Nc1ccc(Cl)cc1 (stereo not drawn) | 1.54%
COc1ccc2c(ccn2CC(=O)Nc2n[nH]c(C(C)C)n2)c1 | -6.72%
O=C([C@H]1C[C@H]2OCC[C@H]2N(C(=O)c2cnccn2)C1)N1CCCCO1 | 12.7%
Cn1cccc1C(=O)NCc1cnc2n1CCN(C(=O)c1ccoc1)C2 | 11.9%
CN1CCCc2sc(C(=O)NCc3cccnc3)nc21 | 14.9%
C[C@H]1C[C@H]2CN(C(=O)c3ccncn3)CC[C@@H]2O1 | 4.93%
Cc1c(Cl)c(C(F)(F)F)nn1C(C)C(=O)NN1CCN(C)CC1 (stereo not drawn) | -7.85%
COc1ccc(NC(C)=O)cc1S(=O)(=O)Nc1ccon1 | 1.08%
CCOc1ccc(C(=O)n2cccn2)cc1 | 0.45%
c1cc(CN2CCC(c3ccnc4nccn34)C2)ccn1 (stereo not drawn) | 1.58%
CNC(=O)C1(c2cnccn2)CCCN1C(=O)Cc1ccsc1 (stereo not drawn) | 4.12%
CN1CCC(c2cccc(Cc3ccc(F)cc3)n2)CC1 | -3.45%
Cc1nnc2n1CCN(C(=O)C1CCN(Cc3ccccc3)CC1)C2 | 1.28%
O=C1NCCCCC1SCc1coc(-c2ccccc2)n1 (stereo not drawn) | 11.6%
CCc1oc(C(=O)N2CCCC(c3nnn[nH]3)C2)cc1C (stereo not drawn) | 9.09%
Cc1cc(C)c(NC(=O)Nc2cnn(CC(O)CN(C)C)c2)c(C)c1 (stereo not drawn) | 12.5%
Cc1ccc(CNC(=O)Nc2nnc(C3CC3)s2)n1C | -1.61%
CS(=O)(=O)CCNC(=O)Nc1ccc(Cl)cc1-n1cccc1 | 48.2%
Cc1cc(OCCC(=O)NCc2ccc(F)cc2)nnc1C | 4.4%
Cn1ncc2c(=O)[nH]c(N3CCCC3c3cccs3)nc21 (stereo not drawn) | -0.53%

Compound | cytotoxicity at 10 µM
Cc1cc(NC(=O)N(C)CCN2CCN(c3ccccc3)CC2)on1 | 4.79%
CC(Nc1ccc2c(c1)CCC2)c1nc(C2CC2)no1 (stereo not drawn) | 7.92%
CC(C)(C)OC(=O)N1CCC(C(=O)NC2CCS(=O)(=O)C2)CC1 (stereo not drawn) | -6.81%
CN(C)c1ccc(C(=O)N(Cc2ccncc2)CC2CCCO2)nn1 (stereo not drawn) | 14.2%
Cc1nc(CNCC2CCCN(C(=O)OC(C)(C)C)C2)cs1 (stereo not drawn) | -18.2%
NC(=O)NC(=O)CN1CCN(CC2CC2)c2ccccc21 | 11.7%
O=S(=O)(CCCc1ccccc1)Cc1nnnn1C1CC1 | -1.01%
CCCC(NC(=O)c1cscc1C)c1nnn[nH]1 (stereo not drawn) | 19.5%
CSc1ccc(CNCCS(=O)(=O)N2CCOCC2)cc1 | 4.83%
Cn1cc(CC(=O)N2CCOC(c3nc(C(C)(C)C)n[nH]3)C2)cn1 (stereo not drawn) | 2.4%
Cc1ccc(OC2CCN(S(=O)(=O)N(C)C)CC2)nc1 | 7.68%
CN1CC(C(=O)N2CCC(Oc3ccccc3Cl)CC2)CC1=O (stereo not drawn) | 9.99%
CCn1ncc2c1CCCC2NCc1cscn1 (stereo not drawn) | -2.42%
Cc1nc(CN2CCN(C(C)C(=O)NC3CCCC3)CC2)cs1 (stereo not drawn) | -3.9%
CCOCc1ccc(CNc2nc(OC)ncc2Cl)cc1 | 13.2%
c1cnn(C2CN(CCCOc3ccc4c(c3)OCO4)C2)c1 | -4.73%
COc1ccc(-c2ccc(C(=O)NCCCC(N)=O)c(F)c2)c(F)c1 | 0.393%
CSCc1cc(F)ccc1CNCc1cccnc1 | -9.84%
Cc1occc1C(=O)N1CCCS1(=O)=O | -11%
Cc1noc(C)c1CN(C)c1ncnc2ccccc12 | -6.4%
CCN(CC)S(=O)(=O)CCNC(=O)N(C)C(C)c1ccccn1 (stereo not drawn) | 10.6%
N#CCSCCCN1CCCC(C(=O)N2CCCCCC2)C1 (stereo not drawn) | 4.01%

Compound | cytotoxicity at 10 µM
CCOC[C@@H]1CCC[C@]12CN(S(=O)(=O)c1cn(C)cn1)CCO2 | 5.7%
CS(=O)(=O)N1C[C@H]2N(c3ncccn3)CCC[C@@]2(C(=O)NCC2CC2)C1 | -110%
O=C(c1ccccc1)N1CCO[C@@H]2CN(Cc3ccc[nH]3)C[C@@H]2C1 | -98%
COCC(=O)N1CCc2nc(C)nc(NC(C)C)c2CC1 | -102%
O=C(NC1CC(F)(F)C1)[C@]12COC[C@H]1CN(Cc1ccsc1)C2 | -109%
O=C(C1CCC1)N1CC[C@@H]2CN(Cc3cccnc3)S(=O)(=O)[C@@H]2CC1 | -109%
O=C(c1ccoc1)N1CC[C@H]2C[C@@H](c3nnc(C4CC4)o3)O[C@@H]2C1 | -101%
O=C(NCC1CC1)[C@H]1C[C@H]2OCC[C@H]2N(Cc2ccoc2)C1 | -3.01%
COCC1CN(C(=O)c2ccoc2C)Cc2nccn2C1 (stereo not drawn) | 6.1%
Cn1cccc1C(=O)N1CCc2ncnc(C3CC3)c2CC1 | 5.17%
Cc1nc(C(C)C)sc1C(=O)N(C)Cc1nc(-c2ccccn2)no1 | -0.683%
COc1ccc2c(c1)OCC(Cc1cc(C(=O)N3CCCC3)ccn1)C2 (stereo not drawn) | -0.675%
Cc1[nH]c2c(C)ccc(C)c2c1CC(=O)NC1CCCNC1=O (stereo not drawn) | -0.274%
Cc1ccc(C(C(=O)NC(C)(C)CN2CCCC2)N(C)C)cc1 (stereo not drawn) | -6.93%
CCNC(=O)[C@@H]1C[C@H](N)CN1Cc1ccc2cccc(Cl)c2n1 | 5.91%
Cc1cccc(C(=O)N2CCCCC2c2ccc(CN(C)C)cc2)c1 (stereo not drawn) | -0.909%
O=C(c1cn(Cc2ccc(Cl)cc2)nn1)N1CCCO1 | -6.01%
O=S(=O)(NCCn1cc(C2CCCNC2)nn1)c1ccc(Cl)cc1 (stereo not drawn) | -17.1%
O=C(NCc1nncn1C1CCCCC1)C1COc2ccccc2O1 (stereo not drawn) | 2.83%
CC(CO)(CO)NC(=O)C1CCC(=O)N(Cc2ccc(Cl)cc2)C1 (stereo not drawn) | -4.71%
Cc1cc(NCCNc2cccnc2)nc(-c2ccccc2O)n1 | 47.9%
COCCc1noc(CN2CCC(c3ccccc3C(=O)O)C2)n1 (stereo not drawn) | -3.03%

Compound | cytotoxicity at 10 µM
O=C1NCC2(CCCN(C(=O)CCn3cnc4ccccc43)CC2)O1 (stereo not drawn) | -4.8%
Cc1cnn(CCC(=O)N2CCN(C(=O)C(C)C)[C@@H]3CS(=O)(=O)C[C@@H]32)c1 | 2.47%
CCn1c(C)cc(C(=O)N2C[C@@H](C(=O)O)[C@H](c3ccccc3)C2)c1C | -0.173%
O=C(c1ccc2cccc(F)c2n1)N1CCN(CCn2cncn2)CC1 | 7.02%
COCCCC1CCCN(C(=O)CCc2csc(N)n2)C1 (stereo not drawn) | -2.66%
O=C(O)[C@@H]1CN(C(=O)CCc2ccccn2)C[C@H]1c1ccccc1 | 7.96%
CCCOCC1CCN(C(=O)c2cnc(C)nc2O)C1 (stereo not drawn) | -3.15%
CC(C1CCN(C(=O)c2coc(CN3CCOCC3)c2)CC1)N(C)C (stereo not drawn) | -4.07%
O=C(NCCN1CCCC(CO)C1)c1ccc2scnc2c1 (stereo not drawn) | 8.61%
Cc1ccc(C)c(OCc2cc(C(=O)N(C)Cc3nonc3C)no2)c1 | -5.83%
CCc1nnc(CN(CC)C(=O)C2CC(=O)N(C(C)(C)C)C2)o1 (stereo not drawn) | 1.56%
Cc1nc(CNCc2ccc(OC34CCCN(CC3)C4)cc2)n[nH]1 (stereo not drawn) | 1.01%
Cc1nccn1CCC1CCN(c2ccncn2)CC1 | -9.14%
O=C(c1cccc2ccnn12)N1CCCC1Cn1cccn1 (stereo not drawn) | -126%
CC(C)(C)C(=O)NCCC1CN(Cc2ccccc2F)CCO1 (stereo not drawn) | -2.05%
Cc1ccsc1-c1nccn1C1CC(=O)N(C(C)C)C1 (stereo not drawn) | -9.73%
CNc1ncc(CN(C)Cc2cc(O)c3cc(C)cc(C)c3n2)cn1 | -13.9%
COc1cccc(N2CCN(C(=O)CN(C)c3cnccn3)CC2)c1 | -15.2%
CC(C)=CCN1CCN(Cc2nccn2C)C(C)C1 (stereo not drawn) | -14.4%
CC(=O)NC1CCCN(Cc2csc(-c3ncccn3)n2)C1 (stereo not drawn) | -13.1%
c1ccc(-c2nc(CNC3CCc4ncnn4C3)co2)cc1 (stereo not drawn) | -8.6%
CC(C)c1nn(C)c(N(C)C)c1CNCCC(=O)NC1CCCC1 | -6.63%

Compound | cytotoxicity at 10 µM
CC(C)COCC(NC(=O)c1cccnc1)c1ccco1 (stereo not drawn) | -12.1%
Cc1[nH]ncc1C(=O)N1CCN(CC(O)C(C)(C)C)CC1 (stereo not drawn) | -0.00964%
CNC(=O)[C@@H](c1ccccc1OC)N1CCC[C@H]1C(=O)NC1CC1 | -4.39%
O=C(c1cnccn1)N1C[C@@H]2CCN(c3cnccn3)C[C@@H]2C1 | -100%
Cc1csc(CN2CCC[C@]3(C[C@@H](OCC4CC4)CO3)C2)n1 | -134%
CC(C)CN1CCC2(C1)CN(S(=O)(=O)c1cn(C)cn1)C2 | -116%
CN(Cc1ccco1)[C@@H]1CN(Cc2nccn2C)[C@@H]2CCCO[C@H]12 | -67.9%
Cc1cccc(CN2CCO[C@@H]3CC(COc4ccccn4)C[C@H]32)n1 (stereo partly drawn) | -3.31%
CC(C)N1CCOCC2(CCN(c3cnccn3)CC2)C1 | -109%
CNC(=O)[C@H]1C[C@@H]2CN(S(=O)(=O)c3ccc(F)cc3)C[C@@H]2N1C | -2.97%
Cc1ccc(N2C[C@@H]3OCCN(CC4CC4)[C@@H]3C2)nn1 | 3.59%
OCCOCc1n[nH]c2c1CN(Cc1ccccn1)C2 | -112%
Cc1ccc(C(=O)N2CC[C@]3(C[C@@H](OCc4ccccn4)CO3)C2)nc1 | -74.6%
c1cc(CN2CCCn3cnc(COCC4CC4)c3C2)co1 | -74.2%
N#Cc1cccc(CN2C[C@H](NC(=O)C3CC3)[C@H]3OCCC[C@H]32)c1 | -0.155%
CCOCCCNC(=O)c1nc2c(s1)CCCN2c1ccc(C)nn1 | 13.5%
Cc1ccc(C(=O)N2C[C@@H](OCc3cccnc3)[C@H]3OCCC[C@@H]32)o1 | -2.52%
Cc1oncc1C(=O)NCc1cc(=O)n2c(n1)CN(C(C)C)CCC2 | 2.45%
O=C(NC1CCC(O)CC1)c1ccc2nc(-c3ccc(F)cc3)cn2c1 (stereo not drawn) | 1.31%
CCCS(=O)(=O)N1C[C@@H]2C[C@H](C(=O)N3CCCC3)[C@H](C1)O2 | -6.28%
